Active and inactive are the calls of the source. The rule behind the calls is not given here.
Assays:
KiSS-1 receptor [1] = target: T1, KiSS-1 receptor (Homo sapiens, UniProt Q969F8); assay: Agonist activity at human KISS1R transfected in CHO cells assessed as intracellular calcium flux after 24 hrs by functional FLIPR assay; assay type: cell-based
Summary of the method: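 CHO cells stably expressing human KISS1R were seeded at 15 000 cells/mL, cultured 24 h, then loaded with fluo-3 for 1 h at 37 °C in HBSS/HEPES (pH 7.4) with probenecid and FBS. Cells were washed in HBSS with 2.5 mM probenecid. Peptides came from 1 mM DMSO stocks diluted in buffer containing probenecid, 0.2% BSA and 0.1% CHAPS. Fluorescence was recorded on FLIPR for 3 min; peak counts over 0–180 s gave agonist activity.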

KiSS-1 receptor [2] = target: T2, KiSS-1 receptor (Rattus norvegicus, UniProt Q924U1); assay: Agonist activity at rat KISS1R transfected in CHO cells assessed as intracellular calcium flux after 24 hrs by functional FLIPR assay; assay type: cell-based
T2 sequence (Q924U1 whole entry): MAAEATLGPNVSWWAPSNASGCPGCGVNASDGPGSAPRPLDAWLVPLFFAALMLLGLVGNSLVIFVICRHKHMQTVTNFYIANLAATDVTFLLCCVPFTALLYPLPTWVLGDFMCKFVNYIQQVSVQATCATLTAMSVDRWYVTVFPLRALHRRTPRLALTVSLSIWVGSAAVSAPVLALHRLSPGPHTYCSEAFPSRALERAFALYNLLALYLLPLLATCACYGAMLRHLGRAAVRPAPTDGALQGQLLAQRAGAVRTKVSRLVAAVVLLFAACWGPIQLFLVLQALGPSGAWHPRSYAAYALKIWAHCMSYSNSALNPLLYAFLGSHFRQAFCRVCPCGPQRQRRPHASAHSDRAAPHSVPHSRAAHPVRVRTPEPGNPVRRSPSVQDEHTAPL

KiSS-1 receptor [3] = target: T1, KiSS-1 receptor; assay: Displacement of radioligand from human KISS1R transfected in CHO cells; assay type: cell-based
Summary of the method: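 Binding used membrane fractions prepared from CHO cells expressing recombinant human KISS1R.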

KiSS-1 receptor [4] = target: T2, KiSS-1 receptor; assay: Displacement of radioligand from rat KISS1R transfected in CHO cells; assay type: cell-based
[5] = Stability of the compound in aqueous solution (JP1) assessed as residual ratio at pH 1.2 up to 1 week by HPLC analysis relative to initial level; assay type: physicochemical
Summary of the method: (§1)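 Peptides in aqueous solution at pH 1.2 (JP1, containing 10% acetonitrile), 3, 5 or 7 were kept in the dark at 37 °C for up to 2 weeks. Peptide remaining was quantified from HPLC peak area, with detection at 230–280 nm. The residual ratio (stability index) was expressed relative to the time-0 amount, taken as 100%.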

[6] = Stability of the compound in aqueous solution assessed as residual ratio at pH 3 up to 1 week by HPLC analysis relative to initial level; assay type: physicochemical; summary of the method: as §1
[7] = Stability of the compound in aqueous solution assessed as residual ratio at pH 5 up to 1 week by HPLC analysis relative to initial level; assay type: physicochemical; summary of the method: as §1
[8] = Stability of the compound in aqueous solution assessed as residual ratio at pH 7 up to 1 week by HPLC analysis relative to initial level; assay type: physicochemical; summary of the method: as §1
[9] = Stability of the compound in aqueous solution (JP1) assessed as residual ratio at pH 1.2 up to 2 weeks by HPLC analysis relative to initial level; assay type: physicochemical; summary of the method: as §1
[10] = Stability of the compound in aqueous solution assessed as residual ratio at pH 3 up to 2 weeks by HPLC analysis relative to initial level; assay type: physicochemical; summary of the method: as §1
[11] = Stability of the compound in aqueous solution assessed as residual ratio at pH 5 up to 2 weeks by HPLC analysis relative to initial level; assay type: physicochemical; summary of the method: as §1
[12] = Stability of the compound in aqueous solution assessed as residual ratio at pH 7 up to 2 weeks by HPLC analysis relative to initial level; assay type: physicochemical; summary of the method: as §1
Rattus norvegicus [13] = assay: Testosterone-suppressive activity in Crl:CD(SD) rat assessed as number of animal with plasma testosterone level below the limit of detection at 0.05 mol/hr, sc through osmotic pumps measured after 6 days by RIA; assay type: functional
Rattus norvegicus [14] = assay: Testosterone-suppressive activity in Crl:CD(SD) rat assessed as number of animal with plasma testosterone level below the limit of detection […], sc through osmotic pumps measured after 6 days by RIA; assay type: functional
[15] = AUC (0 to 24 hrs) in Sprague-Dawley rat at 1 mg/kg, iv after 24 hrs by LC-MS/MS analysis; assay type: ADME, organism-based; design: time < 24 hr, dose 1 mg/kg, route intravenous; conditions: plasma
Summary of the method: (§2)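 Male Crl:CD(SD) rats (3 per group) got a single intravenous dose of 1 mg/kg. Blood was drawn at 5, 10, 15 and 30 min and at 1, 2, 4, 8 and 24 h. Plasma proteins were removed with 0.2% formic acid/methanol and acetonitrile, and the supernatant was treated with 0.4% formic acid. Peptide was quantified by LC-MS. Noncompartmental parameters were derived per rat, reported as mean ± SD (n = 3).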

[16] = Mean residence time in Sprague-Dawley rat at 1 mg/kg, iv after 24 hrs by LC-MS/MS analysis; assay type: ADME, organism-based; design: dose 1 mg/kg, route intravenous; conditions: in vivo; summary of the method: as §2
[17] = Volume of distribution at steady state in Sprague-Dawley rat at 1 mg/kg, iv after 24 hrs by LC-MS/MS analysis; assay type: ADME, organism-based; design: dose 1 mg/kg, route intravenous; conditions: in vivo, read-out: Vdss; summary of the method: as §2
[18] = Total clearance in Sprague-Dawley rat at 1 mg/kg, iv after 24 hrs by LC-MS/MS analysis; assay type: ADME, organism-based; design: dose 1 mg/kg, route intravenous; conditions: in vivo; summary of the method: as §2
[19] = Cmax in Sprague-Dawley rat at 1 mg/kg, sc after 24 hrs by LC-MS/MS analysis; assay type: ADME, organism-based; design: dose 1 mg/kg, route subcutaneous; conditions: in vivo
Summary of the method: (§3)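 Single subcutaneous dose of 1 mg/kg in male Crl:CD(SD) rats, n = 3 per group. Blood was sampled from 5 min to 24 h (5, 10, 15, 30 min; 1, 2, 4, 8, 24 h). Plasma was deproteinized with formic acid/methanol and acetonitrile, and peptide levels were measured by LC-MS. Noncompartmental analysis per animal gave Cmax, Tmax, AUC0-24h, MRT and BA; values are mean ± SD (n = 3).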

[20] = Tmax in Sprague-Dawley rat at 1 mg/kg, sc after 24 hrs by LC-MS/MS analysis; assay type: ADME, organism-based; design: dose 1 mg/kg, route subcutaneous; conditions: in vivo; summary of the method: as §3
[21] = AUC (0 to 24 hrs) in Sprague-Dawley rat at 1 mg/kg, sc after 24 hrs by LC-MS/MS analysis; assay type: ADME, organism-based; design: time < 24 hr, dose 1 mg/kg, route subcutaneous; conditions: plasma; summary of the method: as §3
[22] = Mean residence time in Sprague-Dawley rat at 1 mg/kg, sc after 24 hrs by LC-MS/MS analysis; assay type: ADME, organism-based; design: dose 1 mg/kg, route subcutaneous; conditions: in vivo; summary of the method: as §3
[23] = Bioavailability in Sprague-Dawley rat at 1 mg/kg, sc after 24 hrs by LC-MS/MS analysis; assay type: ADME, organism-based; conditions: in vivo; summary of the method: as §3
Rattus norvegicus [24] = assay: Testosterone-suppressive activity in Crl:CD(SD) rat assessed as plasma testosterone level below the limit of detection at 10 to 100 pmol/hr, sc continuous administration through osmotic pumps measured up to 1 week by RIA; assay type: functional, organism-based
Summary of the method: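 Peptide in 50% DMSO was diluted in distilled water to 10, 30 or 100 μM pump solutions, giving 10–100 pmol/h by subcutaneous ALZET osmotic pump in male Crl:CD(SD) rats (n = 5). Vehicle served as control. Plasma testosterone was measured by RIA after 1 or 4 weeks, with values below 0.04 ng/mL set to 0.04. Results are mean ± SD of five rats, tested by one-tailed Shirley–Williams test versus vehicle.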

[25] = C5min in Sprague-Dawley rat at 1 mg/kg, iv after 5 mins by LC-MS/MS analysis; conditions: in vivo, read-out: Cmin
Rattus norvegicus [26] = assay: Testosterone-suppressive activity in Crl:CD(SD) rat assessed as number of animal with plasma testosterone level below the limit of detection at 2 nmol/hr, sc through osmotic pumps measured after 6 days by RIA; assay type: functional
Summary of the method: (§4)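 Peptide was dissolved in distilled water or 50% DMSO as 0.1–2 mM pump solutions and delivered by ALZET osmotic pumps implanted subcutaneously in the back of 9-week-old male Crl:CD(SD) rats (n = 5) under ether. Controls received distilled-water pumps. After 6 days, rats were decapitated and plasma was recovered with aprotinin/EDTA. Testosterone was measured by RIA, and the number of rats below the detection limit (0.04 ng/mL) was counted.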

Rattus norvegicus [27] = assay: Testosterone-suppressive activity in Crl:CD(SD) rat assessed as number of animal with plasma testosterone level below the limit of detection at 0.5 nmol/hr, sc through osmotic pumps measured after 6 days by RIA; assay type: functional; summary of the method: as §4
Rattus norvegicus [28] = assay: Testosterone-suppressive activity in Crl:CD(SD) rat assessed as number of animal with plasma testosterone level below the limit of detection at 0.3 nmol/hr, sc through osmotic pumps measured after 6 days by RIA; assay type: functional; summary of the method: as §4
Rattus norvegicus [29] = assay: Testosterone-suppressive activity in Crl:CD(SD) rat assessed as number of animal with plasma testosterone level below the limit of detection at 0.1 nmol/hr, sc through osmotic pumps measured after 6 days by RIA; assay type: functional; summary of the method: as §4

T1 sequence (Q969F8 whole entry): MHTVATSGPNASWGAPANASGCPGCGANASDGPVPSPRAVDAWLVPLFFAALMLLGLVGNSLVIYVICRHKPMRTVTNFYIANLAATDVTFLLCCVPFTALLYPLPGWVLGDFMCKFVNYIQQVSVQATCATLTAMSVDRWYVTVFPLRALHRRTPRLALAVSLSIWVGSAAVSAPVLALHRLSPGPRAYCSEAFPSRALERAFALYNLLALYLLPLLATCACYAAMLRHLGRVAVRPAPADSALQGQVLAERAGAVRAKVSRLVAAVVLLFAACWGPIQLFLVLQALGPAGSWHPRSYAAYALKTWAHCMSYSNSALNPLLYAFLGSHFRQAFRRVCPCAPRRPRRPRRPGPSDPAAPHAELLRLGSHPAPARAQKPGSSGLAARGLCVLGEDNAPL

EC50 (KiSS-1 receptor [1])	EC50 (KiSS-1 receptor [2])	Ki (KiSS-1 receptor [3])	remaining at 168 h [5]	remaining at 168 h [6]	remaining at 168 h [7]	remaining at 168 h [8]	remaining at 336 h [9]	remaining at 336 h [10]	remaining at 336 h [11]	remaining at 336 h [12]	AUC(0-t) at 24 h [15]	MRT [16]	Vd [17]	clearance [18]	Cmax [19]	Tmax [20]	AUC(0-t) at 24 h [21]	MRT [22]	Structure (SMILES)	Activity (Rattus norvegicus [14])	further results
0.75 nM	4.1 nM	0.089 nM	58.3%	98.7%	98.5%	82.6%	33%	96.8%	97%	69.8%	1260 ng·h/mL	41.4 min	0.547 L/kg	13.2 mL/min/kg	90 ng/mL	25.2 min	152 ng·h/mL	64.2 min	CNC(=N)NCCC[C@H](NC(=O)[C@H](CC(C)C)NC(=O)NNC(=O)[C@H](Cc1ccccc1)NC(=O)[C@@H](NC(=O)[C@H](CC(N)=O)NC(=O)[C@@H](Cc1ccncc1)NC(=O)[C@@H](Cc1ccc(O)cc1)NC(C)=O)[C@@H](C)O)C(=O)N[C@@H](Cc1c[nH]c2ccccc12)C(N)=O	2 animals	Ki (KiSS-1 receptor [4]): 0.17 nM; Activity (Rattus norvegicus [13]): 5%; bioavailability [23]: 12.1%; inhibition (Rattus norvegicus [24]): Active; concentration at 5 min [25]: 2070 ng/mL
1 nM	4.1 nM	0.036 nM	64.9%	98.7%	98.8%	84.9%	39.1%	98.2%	96.5%	72.8%	503 ng·h/mL	43.8 min	1.46 L/kg	33.3 mL/min/kg	47 ng/mL	11.4 min	46 ng·h/mL	52.8 min	CNC(=N)NCCC[C@H](NC(=O)[C@H](CC(C)C)NC(=O)NNC(=O)[C@H](Cc1ccccc1)NC(=O)[C@@H](NC(=O)[C@H](CC(N)=O)NC(=O)[C@@H](Cc1c[nH]c2ccccc12)NC(=O)[C@H](N)Cc1ccc(O)cc1)[C@@H](C)O)C(=O)N[C@@H](Cc1c[nH]c2ccccc12)C(N)=O	–	Activity (Rattus norvegicus [26]): 100%; Activity (Rattus norvegicus [27]): 60%; Activity (Rattus norvegicus [28]): 60%; Activity (Rattus norvegicus [29]): 0 rats (n = 5); bioavailability [23]: 9.2%; concentration at 5 min [25]: 1440 ng/mL
0.3 nM	1.1 nM	0.039 nM	–	–	–	–	–	–	–	–	–	–	–	–	–	–	–	–	CNC(=N)NCCC[C@H](NC(=O)[C@H](CC(C)C)NC(=O)NNC(=O)[C@H](Cc1ccccc1)NC(=O)[C@@H](NC(=O)[C@H](CC(N)=O)NC(=O)[C@@H](Cc1c[nH]c2ccccc12)NC(=O)CCc1ccc(O)cc1)[C@@H](C)O)C(=O)N[C@@H](Cc1c[nH]c2ccccc12)C(N)=O	0 animals	Activity (Rattus norvegicus [29]): 100%

Source: ChEMBL document CHEMBL3352485 (J Med Chem, 2014)
